What was measured:
HeLa cells = test: Cell growth inhibitory activity; assay type: cell-based, human; conditions: read-out: IC50 HeLa; 72 h, MTT; mean ± SE
Outline: (§1)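 Jurkat, CEM and SEM cells were grown in RPMI-1640, and HeLa, MCF-7, HT-29 and LoVo in DMEM, each with 10% FBS and penicillin/streptomycin. Wells got 8 × 10^3 cells and were preincubated 18 h at 37 °C in 5% CO2. Test compound from a 10 mM DMSO stock was diluted in medium (final DMSO ≤0.25%) and applied for 72 h. Read-out was MTT. IC50 is the concentration giving 50% inhibition of proliferation, from dose–response curves of ≥3 independent experiments, mean ± SE.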

HT-29 cells = test: Cell growth inhibitory activity; assay type: cell-based, human; conditions: read-out: IC50 HT-29; 72 h, MTT; mean ± SE
Outline: as §1

LoVo cells = test: Cell growth inhibitory activity; assay type: cell-based, human; conditions: read-out: IC50 LoVo; 72 h, MTT; mean ± SE
Outline: as §1

CEM cells = test: Cell growth inhibitory activity; assay type: cell-based, human; conditions: read-out: IC50 CEM; 72 h, MTT; mean ± SE
Outline: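 Human T-cell leukemia cells grown in RPMI-1640 with 10% FBS, penicillin G 115 units/mL and streptomycin 115 μg/mL. 8 × 10^3 cells/well were preincubated 18 h at 37 °C, 5% CO2, then exposed to graded compound concentrations in complete medium from 10 mM DMSO stocks (final DMSO ≤0.25%) for 72 h at 37 °C. Viability was read by MTT, and IC50 is the concentration inhibiting proliferation by 50%.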

Jurkat cells = test: Cell growth inhibitory activity; assay type: cell-based, human; conditions: read-out: IC50 Jurkat; 72 h, MTT; mean ± SE
Outline: as §1

SEM cells = test: Cell growth inhibitory activity; assay type: cell-based, human; conditions: read-out: IC50 SEM; 72 h, MTT; mean ± SE
Outline: as §1

MCF-7 cells = test: Cell growth inhibitory activity; assay type: cell-based, human; conditions: read-out: IC50 MCF-7; 72 h, MTT; mean ± SE
Outline: as §1

[1] = tested on: panel of seven human cancer cell lines; test: Antiproliferative activity across the panel of seven cancer cell lines; assay type: cell-based; conditions: 4′-methoxy replaced by 4′-ethoxy
Outline: as §1

“2-Bromo-N-(4-{(1E)-3-oxo-3-[(4-ethoxyphenyl)amino] prop-1-en-1-yl}phenyl)-acrylamide [4j]” showed an IC50 (HeLa cells) of 2000 ± 130 nM, an IC50 (HT-29 cells) of 3400 ± 300 nM and an IC50 (LoVo cells) of 850 ± 30 nM. For the same substance, the IC50 (CEM cells) was 98 ± 33 nM, the IC50 (Jurkat cells) was 930 ± 120 nM and the IC50 (SEM cells) was 180 ± 40 nM. The IC50 (MCF-7 cells) was 5500 ± 1000 nM and the “fold reduction in activity vs 4i” value [1] was 2–4 fold.
